Results as given in ChEMBL document CHEMBL1667767, “Triazole incorporated pyridazinones as a new class of antihypertensive agents: design, synthesis and in vivo screening” (2011).

The compounds below were run on Rattus norvegicus (assay: Antihypertensive activity against methyl prednisolone acetate-induced hypertension in albino rat assessed as reduction in mean arterial pressure at 14 mg/kg, ip after 1 hr by tail-cuff method). Conditions: route intraperitoneal.
Assay type: functional, Artery
Parameters: scale not given: the % may be the effect or the level left
Outline: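 Albino rats of 200–250 g were trained in a restrainer for 10 min daily for 1 week. Hypertension was induced by s.c. methyl prednisolone acetate at 20 mg/kg/wk for 2 weeks, with an untreated control group kept alongside. Drug was given i.p. and mean arterial BP was read 1 h later in conscious rats by CODA tail-cuff. Results are mean ± SEM, compared with the hypertensive control by ANOVA and Dunnett test.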
`CC(C)NCC(O)COc1cccc2ccccc12` (configuration not stated) [PROPRANOLOL] was tested, and the Activity was 41.4%.

Each compound was assayed on Rattus norvegicus (assay: Antihypertensive activity against methyl prednisolone acetate-induced hypertension in albino rat assessed as reduction in mean arterial pressure at 20 mg/kg, ip after 1 hr by tail-cuff method). Conditions: route intraperitoneal.
Assay type: functional, Artery
Parameters: scale not given: the % may be the effect or the level left
Outline: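 Rats were albino, 200–250 g, and restrainer-trained for 10 min/day over 1 week. They were made hypertensive with s.c. methyl prednisolone acetate at 20 mg/kg/wk for 2 weeks. Each compound was suspended in 1% CMC and given i.p. at 20 mg/kg. Mean arterial BP was measured 1 h after dosing in conscious animals by CODA tail-cuff. Data are mean ± SEM, analysed by ANOVA and Dunnett test against the hypertensive control.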
Work on `O=C1CCC(c2ccccc2)=NN1c1n[nH]c(=S)n1-c1ccccc1` yielded an Activity of 30.01%. `O=C1CCC(c2ccccc2)=NN1c1n[nH]c(=S)n1-c1ccc(Cl)cc1` showed an Activity of 24.84%. `Cc1ccc(-n2c(N3N=C(c4ccccc4)CCC3=O)n[nH]c2=S)cc1` gave an Activity of 38.83%. In the case of `Cc1ccc(C2=NN(c3n[nH]c(=S)n3-c3ccccc3)C(=O)CC2)cc1`, the Activity was 27.3%. `Cc1ccc(C2=NN(c3n[nH]c(=S)n3-c3ccc(Cl)cc3)C(=O)CC2)cc1` gave an Activity of 41.84%. Work on `Cc1ccc(C2=NN(c3n[nH]c(=S)n3-c3ccc(C)cc3)C(=O)CC2)cc1` yielded an Activity of 31.25%. Work on `COc1ccc(C2=NN(c3n[nH]c(=S)n3-c3ccccc3)C(=O)CC2)cc1` yielded an Activity of 32.48%. Work on `COc1ccc(C2=NN(c3n[nH]c(=S)n3-c3ccc(Cl)cc3)C(=O)CC2)cc1` yielded an Activity of 16.09%. For `COc1ccc(C2=NN(c3n[nH]c(=S)n3-c3ccc(C)cc3)C(=O)CC2)cc1`, the Activity was 40.98%. For `CCc1ccc(C2=NN(c3n[nH]c(=S)n3-c3ccccc3)C(=O)CC2)cc1`, the Activity was 38.88%. For `CCc1ccc(C2=NN(c3n[nH]c(=S)n3-c3ccc(Cl)cc3)C(=O)CC2)cc1`, the Activity was 42.11%. In the case of `CCc1ccc(C2=NN(c3n[nH]c(=S)n3-c3ccc(C)cc3)C(=O)CC2)cc1`, the Activity was 32.97%. In the case of `CC(C)Cc1ccc(C2=NN(c3n[nH]c(=S)n3-c3ccccc3)C(=O)CC2)cc1`, the Activity was 30.51%. Work on `CC(C)Cc1ccc(C2=NN(c3n[nH]c(=S)n3-c3ccc(Cl)cc3)C(=O)CC2)cc1` yielded an Activity of 15.85%. `Cc1ccc(-n2c(N3N=C(c4ccc(CC(C)C)cc4)CCC3=O)n[nH]c2=S)cc1` showed an Activity of 12.5%. `O=C1CCC(c2ccc(-c3ccccc3)cc2)=NN1c1n[nH]c(=S)n1-c1ccccc1` showed an Activity of 10.67%. Work on `O=C1CCC(c2ccc(-c3ccccc3)cc2)=NN1c1n[nH]c(=S)n1-c1ccc(Cl)cc1` yielded an Activity of 14.37%. `Cc1ccc(-n2c(N3N=C(c4ccc(-c5ccccc5)cc4)CCC3=O)n[nH]c2=S)cc1` gave an Activity of 13.13%. In the case of `O=C1CCC(c2ccc(Cl)cc2)=NN1c1n[nH]c(=S)n1-c1ccccc1`, the Activity was 12.52%. Work on `O=C1CCC(c2ccc(Cl)cc2)=NN1c1n[nH]c(=S)n1-c1ccc(Cl)cc1` yielded an Activity of 11.29%. With `Cc1ccc(-n2c(N3N=C(c4ccc(Cl)cc4)CCC3=O)n[nH]c2=S)cc1` the Activity was 11.53%.
